ABHD5 PLIN5 PPI – ABHD5-PLIN5 interaction inhibitors, primary screen, cell lysate, split luciferase complementation, luminescence; Perilipin-5 (Homo sapiens) + 1-acylglycerol-3-phosphate O-acyltransferase ABHD5 (Homo …; Split G. princeps luciferase complementation, 4 h; inhibition, % at 4 µM; 360,000 tested, 0.78% active; AID 602281, 2012;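 active means inhibition above the mean inhibition across every tested compound plus 3 SD, cut at about 22% in these data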;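 further: 0% = DMSO only wells and the 100% control is not disclosed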
Target sequence (Q00G26 whole entry, looked up): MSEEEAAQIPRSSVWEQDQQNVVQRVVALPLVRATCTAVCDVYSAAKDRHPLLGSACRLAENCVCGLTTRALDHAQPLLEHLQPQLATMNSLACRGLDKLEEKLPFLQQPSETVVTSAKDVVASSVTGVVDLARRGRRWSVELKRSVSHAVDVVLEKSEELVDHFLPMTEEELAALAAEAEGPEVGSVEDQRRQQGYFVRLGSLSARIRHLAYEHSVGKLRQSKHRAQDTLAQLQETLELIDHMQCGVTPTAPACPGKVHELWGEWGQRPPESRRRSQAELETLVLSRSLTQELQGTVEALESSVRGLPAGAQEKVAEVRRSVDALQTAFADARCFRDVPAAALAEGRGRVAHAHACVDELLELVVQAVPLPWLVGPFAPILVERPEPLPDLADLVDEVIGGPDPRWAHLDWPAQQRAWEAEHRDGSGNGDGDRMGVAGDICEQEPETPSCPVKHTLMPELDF
Target sequence (Q8WTS1 whole entry, looked up): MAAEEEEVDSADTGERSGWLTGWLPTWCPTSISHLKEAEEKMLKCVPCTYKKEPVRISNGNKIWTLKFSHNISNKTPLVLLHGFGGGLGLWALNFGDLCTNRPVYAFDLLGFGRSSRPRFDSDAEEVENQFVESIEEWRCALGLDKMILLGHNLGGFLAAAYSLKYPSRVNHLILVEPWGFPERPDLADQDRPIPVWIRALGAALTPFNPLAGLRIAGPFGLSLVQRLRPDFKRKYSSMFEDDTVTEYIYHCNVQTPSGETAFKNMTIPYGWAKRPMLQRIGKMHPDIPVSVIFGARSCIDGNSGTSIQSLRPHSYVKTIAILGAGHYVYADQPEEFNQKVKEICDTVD
rCAG RNA binder – binders of r(CAG) RNA repeats, primary screen, biochemical, fluorescence. 370,000 tested, 1.3% active. inhibition, % at 3 µM. r(CAG) RNA repeat, TO-PRO-1 dye displacement fluorescence;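 active means inhibition above the plate cutoff, the mean of all test compounds on that plate plus 3 SD, cut at about 35% in these data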;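 further: 0% = DMSO alone and 100% = 100 µM mitoxantrone as full dye displacement; higher means more dye released from RNA so lower well fluorescence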
core dimer inh – inhibitors of HCV core protein dimerization, primary screen, biochemical, TR-FRET, high-throughput; TR-FRET GST/Flag-core106 dimerization, 1536-well; inhibition, % at 5 µM; 300,000 tested, 0.33% active; AID 1899, 2009;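 active means inhibition above the mean of all tested compounds plus 3 SD, set per screening campaign, cut at about 45% in these data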
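test system = GST/Flag-tagged HCV core106 proteins | probe or stimulus = Eu donor and XL665 acceptor anti-tag antibodies | times = compound-protein-antibody incubation 4 h at 22.5 °C | signal = TR-FRET, excitation 340 nm, emission 617 and 671 nm | measure = percent inhibition of core106 dimerization signal | controls = wells lacking GST-core106 and wells with excess unlabelled core106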
NadD block – inhibitors of S. aureus NadD, primary screen, biochemical, colorimetric, uHTS. Nicotinate-nucleotide adenylyltransferase NadD (Staphylococcus aureus N315). purified NadD enzyme, colorimetric absorbance read-out. inhibition, % at 20 µM. 360,000 tested, 0.78% active. AID 602399, 2012; in the data active means inhibition above about 26%
NadD conf – inhibitors of S. aureus NadD, confirmation, biochemical, colorimetric, single concentration | AID 624309, 2012 | shares compounds with NadD block | 2,000 tested, 13% active | purified S. aureus NadD, colorimetric enzyme assay | inhibition, % at 20 µM; in the data active means inhibition mostly above about 42%, no sharp cut-off; inactive means mostly below about 42%
* marks the source's active call; other numbers are inactive results; · = not tested or not shown. This is a sample that favours compounds with a hit; in the whole collection about 2.6% have one here.

SMILES	ABHD5 PLIN5 PPI	rCAG RNA binder	core dimer inh	NadD block	NadD conf
Cc1ccc(C)c(S(=O)(=O)c2c(N)n(/N=C/c3ccco3)c3nc4ccccc4nc23)c1	7.2	32.8	27.4	31.5*	1.1
COc1ccc(C2C3C=CCC(c4cccc(-c5ccc(C)cc5)c4)C3C(=O)N2Cc2ccccc2)cc1Cl (configuration not stated)	2.3	14.2	24.9	36.5*	11.5
Cc1ccc(NC(=O)c2sc3nc4c(c(-c5ccco5)c3c2N)CCC4)cc1	-3.1	23.6	10.2	30.9*	-2.7
CCOC(=O)c1c(NC(=O)Cn2nc(C(=O)O)c3ccccc3c2=O)sc2c1CCC(C)C2 (configuration not stated)	-8.9	9.7	8.7	33.2*	12.1
CCOc1ccc(-c2nn(-c3ccccc3)cc2/C=C2\SC(=S)N(Cc3ccco3)C2=O)cc1	8.8	3.8	14.5	9.2	·
c1ccc(-c2ccc(C3=Nn4c(nnc4-c4cc(-c5ccccc5)n[nH]4)SC3)cc2)cc1	-3.0	11.6	18.6	43.7*	5.0
CC(C)=CCC/C(C)=C/CNC(=O)C[C@H]1C[C@H](C(=O)N(C(C)C)C(C)C)[C@@]2(C)c3[nH]c4cc(-c5ccco5)ccc4c3CCN2C1=O	12.1	14.8	·	33.5*	-1.6
O=C(O)c1ccc(CSc2nc3ccccc3[nH]2)cc1	-14.3	2.1	-3.8	1.4	·
O=C(c1ccc(C(F)(F)F)cc1)N(CCCn1ccnc1)C(c1ccccn1)c1nc2ccccc2[nH]1 (configuration not stated)	7.9	6.3	·	-1.6	·
O=C(Cn1cnc([N+](=O)[O-])c1)Nc1cc(Oc2ccc(Cl)cc2Cl)cc([N+](=O)[O-])c1	-3.8	21.7	8.3	31.8*	18.8
S=c1[nH]nc(-c2cc(-c3ccsc3)n[nH]2)n1-c1cccc2ccccc12	-9.2	20.2	10.7	31.6*	31.7
Cc1ccc(C(=O)NCc2ccc3c(c2)OCO3)c(Cl)c1	11.8	-0.3	·	0.6	·
Cc1cc(/C=N/NC(=O)c2cc3ccccc3o2)c(C)n1C	2.6	15.3	26.4	34.8*	19.4
CC(C)N(C(=O)CSc1nnc(-c2cc3ccccc3cc2O)n1Cc1ccco1)C(C)C	-1.3	-0.3	6.3	-3.4	·
COC(=O)C[C@H]1CC[C@@H]2[C@@H](COc3ccc(NC(=O)C4CCCCC4)cc3C(=O)N2C)O1	·	0.3	·	·	·
C[C@@]12C[C@@H]3C(=O)N(Cc4ccccc4)CC(=O)N3[C@@H]1N(S(=O)(=O)c1ccccc1)c1ccccc12	·	7.8	·	·	·
COc1cc2cc(Oc3ccc4ccc(=O)oc4c3)c(=O)oc2cc1OC(=O)/C=C/c1ccccc1	1.8	2.7	11.8	32.1*	9.5
CC1=NN(c2ccc(Cl)cc2)C(=O)C1C(c1ccccc1O)c1c(C)[nH]n(-c2ccc(Cl)cc2)c1=O (configuration not stated)	-6.8	·	6.1	31.0*	51.9*
O=C(NNC(=O)c1cc(S(=O)(=O)N2CCOCC2)ccc1Cl)c1ccc(F)cc1	7.9	2.3	·	0.1	·
CCOC(=O)C1=C(Nc2ccc(Br)cc2)C(=O)N(CC)C1	·	-1.6	·	·	·
CCCSC1=N/C(=C\C=C\c2ccco2)C(=O)S1	6.7	76.4*	43.7	39.9*	23.8
Cc1ccccc1N1CCN(CCN2C(=O)CC(=C3c4ccccc4-c4ccccc43)C2=O)CC1	7.5	14.8	3.8	30.6*	39.0
CCCCOCCCNC(=O)C[C@H]1C[C@@]2(C(=O)OC)C(=C[C@H](C(C)C)O[C@@H]2C2CC2)N(Cc2ccc3c(c2)OCO3)C1=O	·	-1.0	·	·	·
COc1ccc(N/C(=N/c2nc(C)cc(C)n2)NC(=O)Nc2ccc(Cl)c(Cl)c2)c(OC)c1	-0.1	5.5	5.4	33.2*	0.6
O=C(O)c1cc(S(=O)(=O)O)ccc1O	1.6	0.0	-6.9	4.3	·
SMILES	ABHD5 PLIN5 PPI	rCAG RNA binder	core dimer inh	NadD block	NadD conf
O=C(c1cc2sccc2n1Cc1ccc(F)cc1)N1CCN(c2nc3ccccc3s2)CC1	0.8	3.9	3.3	54.5*	31.5
Cc1sc2ncnc(SCc3ccc(C(=O)O)cc3)c2c1C	5.4	1.6	6.0	4.7	·
CCN1c2ccccc2NC2C1C(C(C)=O)C(=O)N2c1ccc(Cl)cc1 (configuration not stated)	-11.0	9.8	9.4	36.9*	4.8
Cc1ccc(Cn2cc(CN3[C@@H](CC(C)C)COc4cc(Br)ccc4S3(=O)=O)nn2)cc1	·	5.4	·	·	·
COc1cc(CCC(C)=O)ccc1OC(=O)c1c(-c2c(F)cccc2Cl)noc1C	·	1.5	·	·	·
CCOC(=O)[C@]12CCCC=C1N(CCC1=CCCCC1)C(=O)[C@H](CC(=O)NCc1ccc(OC)c(OC)c1)C2	3.0	1.2	·	·	·
Nc1c(C(=O)O)sc2nc(-c3ccc(F)cc3)cc(-c3ccccc3)c12	-3.4	16.1	15.6	37.4*	29.3
Cc1ccc2nc(N(CCCN(C)C)C(=O)CN3C(=O)c4ccccc4C3=O)sc2c1	13.4	3.5	-6.1	-5.5	·
COC(=O)c1ccc(C23CC4(C2)[C@H](CN(CC2CCCCC2)[C@@H]4c2ccccc2)C3c2ccc(Cl)nc2)cc1 (some centres not stated)	1.5	12.9	-9.9	35.0*	9.4
O=C(Nc1ccccc1)N1c2ccccc2SC1c1ccco1 (configuration not stated)	·	3.4	·	·	·
O=S(=O)(O)c1cc(O)c2ccc(Nc3ccccc3)cc2c1	4.7	65.0*	·	32.7*	65.6*
CSc1ncc(Cl)c(C(=O)Nc2ccc(C)c(C)c2)n1	0.1	-0.1	-1.4	-13.5	·
O=C1Nc2ccccc2C1=Nc1ccc(S(=O)(=O)Nc2nccs2)cc1	-1.5	48.2*	0.6	53.8*	74.0*
Cc1ccc(Cn2c(C3CCCN3c3nc(-c4cc(Cl)c(N)c(Cl)c4)cs3)nc3cc(Cl)c(Cl)cc32)cc1 (configuration not stated)	-2.2	12.0	9.7	51.3*	43.3*
Cc1cc(Br)c2nc(-c3ccccc3)c(Cc3cccc(Cl)c3)n2c1	-8.4	9.9	·	31.4*	16.8
COc1ccc2ccccc2c1/C=N/NC(=O)c1nnn(-c2nonc2N)c1C(C)C	-3.0	12.2	5.9	33.4*	41.7*
Cc1ccc(S(=O)(=O)N2CCN(c3ccc([N+](=O)[O-])c(NCCN4CCOCC4)c3)CC2)cc1	10.9	5.9	5.4	-9.3	·
